Only some compounds are listed: those with a hit (about 3.8% of all), similar ones and a draw of the others.
hERG protect: shields human hERG channel from block by proarrhythmic agents. CHO-hERG, FluxOR thallium flux, dofetilide IC70 present. activation (rescue from dofetilide block), less the hit threshold, % at 10 µM. 310,000 tested, 0.51% active;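 active = activation above the mean of controls blocked by dofetilide plus 5 SD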;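 note: thallium influx through hERG after potassium depolarization seen as dye fluorescence rise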
KCNQ1 inh: inhibitors of human KCNQ1 potassium channel; CHO-K1 KCNQ1, FluxOR thallium flux fluorescence; active compounds read high; 310,000 tested, 1.3% active; P51787; B-score at 10 µM; AID 2642;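 active = compounds whose thallium flux B-score, printed positive for inhibition, exceeds three library SD while starting fluorescence stays within three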;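 note: channel opened by potassium depolarization with thallium stimulus after 20 min compound exposure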
KCNQ1 pot: potentiates or activates the human KCNQ1 potassium channel | AID 2648 | CHO-K1 KCNQ1, thallium flux FluxOR fluorescence; active compounds read high | 310,000 tested, 0.35% active | P51787 | B-score at 10 µM;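 active = fluorescence ratio B-score, a plate-corrected score, at least three library SD, with initial intensity B-score within 5 SD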
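Assay system: stable KCNQ1 CHO-K1 line; medium: assay buffer, equal DMSO in all wells; timing: 90 min dye loading and 20 min compound exposure, both at room temperature; technique: kinetic FluxOR thallium fluorescence, 10-s 1-Hz baseline, 110-s post-stimulus read; read-out basis: B score of baseline-normalized fluorescence ratio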
KCNK9 inh: blocks the human KCNK9 two-pore domain potassium channel | B-score at 10 µM | Q9NPC2 | HEK293 KCNK9, FluxOR thallium flux fluorescence; active compounds read low | 310,000 tested, 1.2% active;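 active = ratio B-score over 3 SD below the library mean, with starting fluorescence within 5 SD of its mean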;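 note: negative B-score means less thallium flux so channel inhibition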
Kir21 block: inhibitors of mouse Kir2.1 inward-rectifier potassium channel; AID 1672; B-score at 10 µM; HEK293-Kir2.1, FluxOR thallium flux fluorescence; active compounds read low; 310,000 tested, 0.85% active; P35561;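 active = fluorescence ratio B-score at or below minus 3 SD of library scores, with starting-brightness B-score within 2 SD, cut at about -4.2 in these data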;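 note: channel flux triggered by added potassium and thallium sulfate stimulus; B-score of peak minus minimum fluorescence over baseline after thallium stimulus; more negative B-score means stronger Kir2.1 block with less thallium influx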
Target sequence (P35561 whole entry, looked up): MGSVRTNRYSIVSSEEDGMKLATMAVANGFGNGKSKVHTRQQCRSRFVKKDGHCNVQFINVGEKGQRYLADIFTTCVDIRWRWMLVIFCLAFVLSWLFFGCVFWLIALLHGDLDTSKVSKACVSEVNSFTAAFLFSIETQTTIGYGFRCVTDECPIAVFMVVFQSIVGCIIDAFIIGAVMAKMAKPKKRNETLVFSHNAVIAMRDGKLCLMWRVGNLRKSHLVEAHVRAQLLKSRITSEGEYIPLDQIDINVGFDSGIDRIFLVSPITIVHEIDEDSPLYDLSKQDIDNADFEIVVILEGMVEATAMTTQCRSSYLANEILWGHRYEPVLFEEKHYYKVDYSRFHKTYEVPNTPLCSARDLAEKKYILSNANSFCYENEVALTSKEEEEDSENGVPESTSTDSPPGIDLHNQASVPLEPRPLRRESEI
KCNK3 block: human KCNK3 channel inhibition, primary screen; CHO-KCNK3 thallium flux, FluxOR fluorescence; active compounds read low; B-score at 10 µM; 340,000 tested, 0.84% active;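 active = B-score under library mean minus 4 SD, starting fluorescence ratio at most library mean plus 5 SD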;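 note: more negative B-score means stronger inhibition of thallium flux through KCNK3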
Numbers without * were called inactive; i = inactive; x = no result shown.

SMILES | hERG protect | KCNQ1 inh | KCNQ1 pot | KCNK9 inh | Kir21 block | KCNK3 block
Cc1cc(C)c(C)c(S(=O)(=O)NCc2cccnc2)c1C | -8 | i | i | i | -4.7* | i
Cc1ccc(C)c(OCC(=O)N/N=C/c2c(C)nn(-c3ccccc3)c2Cl)c1C | -10 | i | i | i | -4.4* | i
CN(C)C(CNC(=O)CNC(=O)Cc1cccc2ccccc12)c1ccccc1 (stereo unspecified) | -6 | i | i | i | -0.57 | i
O=C(Nc1ccccc1)c1cccc(S(=O)(=O)NCc2ccco2)c1 | 7.3* | i | i | i | 1.2 | i
NC1=NC[C@H](Cc2ccc(O)cc2)N1CCCCC1CCCCC1 | -25 | i | i | i | -2.2 | i
C=CCNCC(=O)Nc1ccccc1SCC(=O)Nc1ccsc1C(=O)OC | -9 | i | i | i | -2.3 | i
O=C(Nc1ccc(S(=O)(=O)N2CCCCC2)cc1)c1ccc(CN2CCOCC2)cc1 | -16 | i | i | i | -1.6 | i
CCn1c(SCC(=O)OC)nnc1-c1ccccc1 | -9 | i | i | i | 0.3 | i
CC(=O)NCc1nc2ccccc2n1C(C)C | -3 | i | i | i | -0.26 | i
COc1cccc(CN2CCCC(C(=O)c3ccc4c(c3)OCO4)C2)c1OC (stereo unspecified) | -6 | i | i | i | -0.12 | i
C=CCn1c(SCc2ccc(C#N)cc2)nnc1-c1ccc(C)cc1 | -5 | i | i | i | -2 | i
Cc1ccc(C(=O)CC(=O)COc2ccc(Cl)cc2C)cc1 | -3 | i | 7* | i | -0.34 | i
CC(=O)Nc1ccc(N2C(C(C)=O)=NN(c3ccccc3)C2c2cccs2)cc1 (stereo unspecified) | -10 | i | i | i | 0.76 | i
COc1ccc(C(CC(=O)c2ccc(C)cc2)Nc2ccc([N+](=O)[O-])cc2)cc1 (stereo unspecified) | -8 | 6* | i | i | -0.16 | i
CC1SCC(=NOCc2c(Cl)cccc2Cl)CS1 (stereo unspecified) | -1 | i | i | i | -0.86 | i
CN1CCN(S(=O)(=O)c2cccc(C(=O)Nc3nc(-c4ccccc4)cs3)c2)CC1 | -18 | i | i | i | -0.2 | i
CCOc1ncccc1C(=O)OC(C)C(=O)Nc1ccc(Cl)cn1 (stereo unspecified) | x | x | x | x | x | i
COc1ccc(-c2csc(Cc3nnc4n3CCCCC4)n2)cc1OC | -10 | i | i | i | 0.56 | i
O=c1ccn(Cc2ccccc2)cc1 | -10 | i | i | i | 0.52 | i
Cc1ccc(C(=O)NNC(=S)Nc2cccc(Cl)c2Cl)cc1[N+](=O)[O-] | -10 | 9* | i | i | -1.7 | i
O=C(Nc1ccccc1Cl)C1C(c2ccccc2)C1(Cl)Cl (stereo unspecified) | -11 | 6* | i | i | -0.55 | i
O=C(CSCSCC(=O)Nc1ccc2c(c1)OCO2)Nc1ccc2c(c1)OCO2 | 5.0* | i | i | i | -0.15 | i
CC(C)CCOCC(=O)Oc1ccccc1C(=O)O | -3 | i | i | i | -1.5 | i
CC(C)(C)C(=O)NC(=S)NNC(=O)c1sc2ccccc2c1Cl | 34* | i | 49* | i | 2.1 | i
NC(=S)Nc1nc2ccccc2s1 | -3 | i | 8* | i | -0.87 | i
SMILES | hERG protect | KCNQ1 inh | KCNQ1 pot | KCNK9 inh | Kir21 block | KCNK3 block
Cc1ccc(OCc2nc(C#N)c(N3CCN(Cc4ccccc4)CC3)o2)cc1 | -10 | i | i | i | 0.68 | i
CN(C)CCN(C)Cc1ccccc1Sc1cccc2ccccc12 | -17 | i | i | i | -7.1* | i
COc1cc(Nc2c3ccccc3nc3ccccc23)cc(OC)c1OC | -7 | i | i | i | 0.58 | i
O=S(=O)(c1ccc(Cl)cc1)N1CCCc2ccccc21 | -7 | i | i | i | -4.6* | i
CCC(Oc1ccccc1)C(=O)Nc1ccc(-c2nnc(-c3ccco3)o2)cc1 (stereo unspecified) | -9 | i | i | -7.3* | 0.03 | i
C#CCOc1ccccc1CNC1CCN(Cc2ccccc2)CC1 | -2 | i | i | i | -4.4* | i
CC(Cc1ccc(O)c(O)c1)C(C)Cc1ccc(O)c(O)c1 (stereo unspecified) | -36 | i | i | i | -11* | x
CCOC(=O)Cn1nc2sc3ccccc3n2c(=O)c1=O | -8 | i | i | i | -0.05 | i
CC1CCN(C(=O)CSc2nnc(-c3ccccc3F)o2)CC1 | -4 | i | i | i | 0.33 | i
CCC(C)(c1ccc(C=O)s1)c1ccc(C=O)s1 | 6.0* | i | i | i | -1.7 | i
c1ccc(Nc2c3c(nc4ccccc24)CCC3)cc1 | -12 | i | i | i | -4.9* | i
COc1cccc(C(=O)NNC(=O)C(=O)Nc2ccc(C)cc2)c1 | 27* | i | 37* | i | 2 | i
CCOc1ccc(/C=C/C(=O)c2cc(Br)ccc(=O)c2O)cc1 | x | x | x | x | x | i
O=C(CSc1nncn1-c1ccccc1)N1CCCC1 | -1 | i | i | i | 0.73 | i
CC1CCC(NC(=O)c2cc3ccccc3cc2O)CC1 (stereo unspecified) | x | x | x | x | x | -11*
O=c1[nH]c(=S)[nH]c2sc3c(c12)CCCCCC3 | -3 | i | 10* | i | -1.1 | i
CC(C)=CCC/C(C)=C/CN(CC(C)O)CC(C)O (stereo unspecified) | -13 | i | i | i | -0.35 | i
COc1ccc(-n2nc(C(=O)c3cccs3)cc(-c3nc4ccccc4[nH]3)c2=N)cc1 | -11 | i | i | i | 0.18 | i
NNC(=O)CNc1ccccc1Cl | 5.6* | i | i | i | 0.39 | i
CN(C)S(=O)(=O)N1CCN(CC(O)COc2ccc(C(=O)c3ccccc3)cc2)CC1 (stereo unspecified) | -16 | i | i | i | 0.15 | i
COc1cc(OC)cc(C(=O)NNS(=O)(=O)c2ccc(F)cc2)c1 | -5 | i | i | i | 1.6 | i
Cc1nc2sccn2c1-c1nc(-c2cc3ccccc3o2)cs1 | -9 | i | i | -7.1* | 0 | i
Cn1c(=O)c2c(SCC(=O)c3ccccc3)nc(C3CC3)nc2n(C)c1=O | -8 | i | i | i | 2 | i
